The target of series [1] is T1, Histone-lysine N-methyltransferase SUV39H1 (Homo sapiens) (UniProt O43463).
T1 sequence (whole entry): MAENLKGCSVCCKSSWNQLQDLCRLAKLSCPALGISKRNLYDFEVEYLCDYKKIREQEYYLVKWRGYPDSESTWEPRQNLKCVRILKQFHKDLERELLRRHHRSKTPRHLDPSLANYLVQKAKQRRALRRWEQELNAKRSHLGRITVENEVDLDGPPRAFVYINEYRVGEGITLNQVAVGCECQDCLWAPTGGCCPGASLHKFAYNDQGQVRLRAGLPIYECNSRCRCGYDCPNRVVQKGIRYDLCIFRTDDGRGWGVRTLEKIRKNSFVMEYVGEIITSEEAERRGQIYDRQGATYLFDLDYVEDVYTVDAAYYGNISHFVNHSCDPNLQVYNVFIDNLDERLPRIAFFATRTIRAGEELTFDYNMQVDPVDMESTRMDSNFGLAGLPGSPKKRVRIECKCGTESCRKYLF
Nature of the series: Inhibition of SUV39H1 (unknown origin) at 10 uM relative to control.

Series [2] in a line: AUC (0 to infinity) in CD1 mouse at 5 mg/kg, administered through oral gavage measured up to 24 hrs by LC-MS/MS analysis. The format is ADME, organism-based. Also on record: dose 5 mg/kg, time infinity, route oral. To be noted: in vivo. The procedure, abridged:
(§1)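 Male CD-1 mice received a single bolus: 1 mg/kg i.v., or 5 or 50 mg/kg p.o. Values are mean ± SD, n = 3. […] Bioavailability was determined separately for each oral dose.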

Series [3] can be described thus: Clearance in CD1 mouse at 1 mg/kg, iv as bolus dose measured up to 24 hrs by LC-MS/MS analysis. The format is ADME, organism-based. To be noted: in vivo. The procedure, abridged:
as §1

Series [4] is described as follows: AUC (0 to infinity) in CD1 mouse at 1 mg/kg, iv as bolus dose measured up to 24 hrs by LC-MS/MS analysis. Also on record: dose 1 mg/kg, route intravenous, time infinity. The format is ADME, organism-based. Conditions: in vivo. The procedure, abridged:
as §1

Series [5] is described as follows: Terminal half life in CD1 mouse at 1 mg/kg, iv as bolus dose by LC-MS/MS analysis. The format is ADME, organism-based. To be noted: in vivo, read-out: beta t1/2 (converted). The method in brief:
as §1

Series [6] is described as follows: AUC (0 to infinity) in CD1 mouse at 50 mg/kg, administered through oral gavage measured up to 24 hrs by LC-MS/MS analysis. The format is ADME, organism-based. The arrangement: dose 50 mg/kg, time infinity, route oral. Conditions: in vivo. The method in brief: as §1
Series [7] can be described thus: Cmax in CD1 mouse at 50 mg/kg, administered through oral gavage measured up to 24 hrs by LC-MS/MS analysis. The arrangement: dose 50 mg/kg, route oral. The format is ADME, organism-based. Conditions: in vivo. The method in brief: as §1
The nature of series [8]: Terminal half life in CD1 mouse at 50 mg/kg, administered through oral gavage by LC-MS/MS analysis. The format is ADME, organism-based. To be noted: in vivo, read-out: beta t1/2 (converted). The method in brief:
as §1

Series [9] can be described thus: Drug excretion in CD1 mouse urine at 1 mg/kg, iv as bolus dose after 24 hrs by LC-MS/MS analysis. To be noted: read-out: Drug excretion. The format is ADME, organism-based. The procedure, abridged: as §1
Series [10] is described as follows: Renal clearance in CD1 mouse at 1 mg/kg, iv as bolus dose measured up to 24 hrs by LC-MS/MS analysis. The format is ADME, organism-based, Kidney. Conditions: in vivo. The procedure, abridged:
as §1

Series [11] is described as follows: AUC (0 to last) in CD1 mouse at 5 mg/kg, administered through oral gavage measured up to 24 hrs by LC-MS/MS analysis. The arrangement: dose 5 mg/kg, route oral, time 0 - last. Conditions: in vivo. The format is ADME, organism-based. The method in brief: as §1
A short description of series [12]: Tmax in CD1 mouse at 50 mg/kg, administered through oral gavage by LC-MS/MS analysis. The format is ADME, organism-based. Conditions: in vivo. The method in brief:
as §1

A short description of series [13]: Oral bioavailability in CD1 mouse at 5 mg/kg measured up to 24 hrs by LC-MS/MS analysis. The format is ADME, organism-based. To be noted: in vivo. The procedure, abridged: as §1
Series [14] can be described thus: AUC (0 to last) in CD1 mouse at 50 mg/kg, administered through oral gavage measured up to 24 hrs by LC-MS/MS analysis. Conditions: in vivo. The arrangement: dose 50 mg/kg, route oral, time 0 - last. The format is ADME, organism-based. The procedure, abridged: as §1
Series [15] can be described thus: Efflux ratio of apparent permeability in human Caco2 cells at 10 uM incubated for 120 mins by LC-MS/MS analysis. To be noted: Caco-2. The format is ADME, cell-based. The procedure, abridged:
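Permeability in Caco-2 cells, measured apical-to-basolateral as P_app (×10⁻⁶ cm/s). An efflux ratio is reported as the index of active efflux. This is part of an in vitro ADME screen run before mouse PK studies.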
A general note: Passage across Caco-2 layers is used to estimate intestinal permeability.

In series [16] the target is T2, Histone-lysine N-methyltransferase SMYD3 (Homo sapiens, UniProt Q9H7B4).
T2 sequence (Q9H7B4 whole entry): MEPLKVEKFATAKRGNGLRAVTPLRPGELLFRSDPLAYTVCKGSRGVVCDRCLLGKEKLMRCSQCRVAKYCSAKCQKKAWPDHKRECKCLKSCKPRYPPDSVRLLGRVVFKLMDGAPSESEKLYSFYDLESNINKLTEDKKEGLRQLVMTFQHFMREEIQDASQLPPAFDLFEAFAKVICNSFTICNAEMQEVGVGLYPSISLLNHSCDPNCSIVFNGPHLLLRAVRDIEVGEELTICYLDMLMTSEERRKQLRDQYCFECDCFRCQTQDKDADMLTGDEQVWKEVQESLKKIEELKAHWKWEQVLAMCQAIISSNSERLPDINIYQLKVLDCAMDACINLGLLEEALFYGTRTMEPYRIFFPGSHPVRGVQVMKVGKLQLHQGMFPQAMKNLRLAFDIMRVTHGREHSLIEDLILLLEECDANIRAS
Nature of the series: Non-competitive inhibition of full length N-terminal His-tagged SMYD3 (1 to 428 residues) (unknown origin) expressed in Escherichia coli using varying N-terminal GST-tagged MEKK2 substrate and fixed SAM levels preincubated for 30 mins followed by substrate addition by filter plate assay.

Series [17] deals with T2, Histone-lysine N-methyltransferase SMYD3. Put plainly: Inhibition of full length N-terminal His-tagged SMYD3 (1 to 428 residues) (unknown origin) expressed in Escherichia coli using N-terminal GST-tagged MEKK2 as substrate preincubated for 30 mins followed by substrate addition by scintillation proximity assay in presence of [3H]SAM. For orientation: In a scintillation proximity assay essentially only radioactivity close to the scintillant gives light.

A short description of series [18]: Cmax in CD1 mouse at 5 mg/kg, administered through oral gavage measured up to 24 hrs by LC-MS/MS analysis. The format is ADME, organism-based. The arrangement: dose 5 mg/kg, route oral. Conditions: in vivo. The method in brief: as §1
A short description of series [19]: Oral bioavailability in CD1 mouse at 50 mg/kg measured up to 24 hrs by LC-MS/MS analysis. The format is ADME, organism-based. Conditions: in vivo. The procedure, abridged: as §1
Series [20] can be described thus: Terminal half life in CD1 mouse at 5 mg/kg, administered through oral gavage by LC-MS/MS analysis. The format is ADME, organism-based. To be noted: in vivo, read-out: beta t1/2 (converted). The procedure, abridged:
as §1

For series [21], the target named is T2, Histone-lysine N-methyltransferase SMYD3. Nature of the series: Non-competitive inhibition of full length N-terminal His-tagged SMYD3 (1 to 428 residues) (unknown origin) expressed in Escherichia coli using fixed N-terminal GST-tagged MEKK2 substrate and varying SAM levels preincubated for 30 mins followed by substrate addition by filter plate assay.
Series [22] is described as follows: AUC (0 to last) in CD1 mouse at 1 mg/kg, iv as bolus dose measured up to 24 hrs by LC-MS/MS analysis. The format is ADME, organism-based. The arrangement: dose 1 mg/kg, time 0 - last, route intravenous. Conditions: in vivo. The procedure, abridged: as §1
The nature of series [23]: Volume of distribution at steady state in CD1 mouse at 1 mg/kg, iv as bolus dose measured up to 24 hrs by LC-MS/MS analysis. The format is ADME, organism-based. To be noted: in vivo, read-out: Vdss. The procedure, abridged:
as §1

Series [24] can be described thus: Tmax in CD1 mouse at 5 mg/kg, administered through oral gavage by LC-MS/MS analysis. To be noted: in vivo. The format is ADME, organism-based. The method in brief:
as §1

A value given as a limit tells only on which side of the number the result lay.

Turning to `O=C1Cc2cc(C(=O)N[C@H]3C[C@H]4CC[C@@H](C3)N4S(=O)(=O)CC3CCN(CCCC(F)(F)F)CC3)c(Cl)cc2N1`, the inhibition in [1] was below 30%. Also, the AUC(0-inf) in [2] is 1480 ng·h/mL; in [4], 616 ng·h/mL; in [6], 21200 ng·h/mL. The clearance in series [3] worked out at 27 mL/min/kg. For the same compound, the half-life is 1.7 h in series [5], 2.2 h in series [8] and 2.7 h in series [20]. Moreover, the highest concentration (Cmax) in series [7] is 4690 ng/mL; in series [18], 345 ng/mL. In addition, the dose excreted at 24 h in series [9] is 20%. Also, the CL renal at 24 h in series [10] came to 5.3 mL/min/kg. Also, the AUC(0-t) at 24 h worked out at 1280 ng·h/mL in series [11], 21200 ng·h/mL in [14] and 603 ng·h/mL in [22]. Also, the Tmax was determined as 1.3 h in [12] and 0.89 h in [24]. For the same compound, the bioavailability in [13] is 48%; in series [19] it was 69%. Besides, the efflux ratio at 2 h, 10 µM in series [15] turned out to be 41. The Ki in [16] came out at 1.1 nM; in [21] it was 1.2 nM. In addition, the IC50 in [17] amounted to 3 nM. Further, the Vd in series [23] worked out at 2.3 L/kg.

`O=C1Cc2cc(C(=O)N[C@H]3C[C@H]4CC[C@@H](C3)N4S(=O)(=O)N3CCC(NCc4ccccc4)CC3)c(Cl)cc2N1` returned an inhibition in series [1] below 30%.

What is called inhibition is the change of the read-out against control, counted positive when it falls. Higher therefore signals a response far below the control. Broadly, the AUC(0-inf) is the area under the concentration-time curve extrapolated to infinity. In general, clearance refers to a measure of how efficiently the substance is removed, as volume per time. As usually defined, the Cmax is the peak of the concentration-time curve. Broadly, the AUC(0-t) is the area under the concentration-time curve up to a stated or last time point. The low end stands for low exposure, the high end for high exposure. By Tmax is commonly meant the time from dosing to the highest level. One may read the bioavailability as dose-corrected exposure relative to a reference, in per cent. As a reminder, the efflux ratio is the permeability from basolateral to apical divided by that in the opposite direction, in the common usage. For orientation: Ki means the dissociation constant of the complex between target and ligand, obtained from inhibition or displacement. Usually IC50 stands for the concentration at which inhibition is half-maximal.

The values are drawn from ChEMBL document CHEMBL3797202, “Novel Oxindole Sulfonamides and Sulfamides: EPZ031686, the First Orally Bioavailable Small Molecule SMYD3 Inhibitor” (ACS Med Chem Lett, 2016).
